Measured values published in ChEMBL document CHEMBL1155279, “1,5-Diaryl-2-ethyl pyrrole derivatives as antimycobacterial agents: design, synthesis, and microbiological evaluation” (Eur J Med Chem, 2009).
Converted amounts (≈) assume the structure as drawn.

Experiments:
[1] = tested on: Mycobacterium tuberculosis; experiment: Antimycobacterial activity against Mycobacterium tuberculosis CIP 103471 by twofold agar dilution method; assay type: functional
In short: (§1)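 Twofold agar dilution in Middlebrook 7H11 agar with 10% OADC (oleic acid, albumin, dextrose). Compounds dissolved in DMSO at 5 mg/mL (one in ethanol at 6 mg/mL), stock, stored cold. MIC determined for each strain. Strains: M. tuberculosis CIP 103471, H37Rv ATCC 27294, rifampicin-resistant ATCC 35838, M. avium CIP 103317.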

[2] = tested on: Mycobacterium tuberculosis; experiment: Antimycobacterial activity against Mycobacterium tuberculosis H37Rv by twofold agar dilution method; assay type: functional; in short: as §1
Mycobacterium avium = experiment: Antimycobacterial activity against Mycobacterium avium CIP 103317 by twofold agar dilution method; assay type: functional; in short: as §1
[3] = Cytotoxicity against african green monkey Vero cells after 72 hrs; assay type: cell-based; settings: chlorocebus sabaeus
In short: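 Vero cells exposed to compounds (stocks 5 mg/mL in DMSO; one compound 6 mg/mL in ethanol). After 72 h incubation, cells examined microscopically for morphological changes. Maximum non-toxic dose (MNTD) taken as the highest drug concentration producing no morphological change.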

[4] = Protection index, ratio of MNTD for african green monkey Vero cells to MIC for Mycobacterium tuberculosis CIP 103471; assay type: functional
In short: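 Vero cells exposed to drug; after 72 h of incubation, morphology was checked microscopically. MNTD is the highest concentration with no morphological change. PI = MNTD/MIC, with MIC from twofold agar dilution in Middlebrook 7H11 + 10% OADC against M. tuberculosis CIP 103471.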

Compound | MIC [1] | MIC [2] | MIC (Mycobacterium avium) | MNTC at 72 h [3] | PI [4]
Cc1c(CN2CCN(C)CC2)cc(-c2ccc(Cl)cc2)n1-c1ccc(Cl)cc1 | 1 µg/mL (≈ 2.41 µM) | 1 µg/mL (≈ 2.41 µM) | 0.5 µg/mL (≈ 1.21 µM) | 4 µg/mL | 4
Cc1ccc(-c2cc(CN3CCSCC3)c(C)n2-c2ccc(F)cc2)cc1 | 0.25 µg/mL (≈ 0.657 µM) |  |  |  | 256
Cc1c(CN2CCSCC2)cc(-c2ccc(F)cc2)n1-c1ccccc1F | 0.5 µg/mL (≈ 1.3 µM) |  |  |  | 16
Cc1c(CN2CCSCC2)cc(-c2ccc(F)cc2)n1-c1ccccc1 | 0.5 µg/mL (≈ 1.36 µM) |  |  |  | 8
Cc1c(CN2CCSCC2)cc(-c2ccccc2)n1-c1ccccc1 | 1 µg/mL (≈ 2.87 µM) |  |  |  | 32
CCc1c(CN2CCSCC2)cc(-c2ccc(F)cc2)n1-c1ccccc1F | 2 µg/mL (≈ 5.02 µM) | 2 µg/mL (≈ 5.02 µM) | 8 µg/mL (≈ 20.1 µM) | 8 µg/mL | 4
CCc1c(CN2CCSCC2)cc(-c2ccccc2F)n1-c1ccccc1F | 4 µg/mL (≈ 10 µM) | 8 µg/mL (≈ 20.1 µM) | 16 µg/mL (≈ 40.1 µM) | 8 µg/mL | 2
Cc1c(CN2CCSCC2)cc(-c2ccccc2)n1-c1ccc(F)cc1 | 0.4 µg/mL (≈ 1.09 µM) |  |  |  | 20
CCc1c(CN2CCSCC2)cc(-c2ccc(F)cc2)n1-c1ccc(F)cc1 | 16 µg/mL (≈ 40.1 µM) |  | 16 µg/mL (≈ 40.1 µM) | 8 µg/mL | 0.5
CCc1c(CN2CCSCC2)cc(-c2ccccc2)n1-c1ccccc1 | 2 µg/mL (≈ 5.52 µM) | 4 µg/mL (≈ 11 µM) | 8 µg/mL (≈ 22.1 µM) | 16 µg/mL | 8
CCc1c(CN2CCSCC2)cc(-c2ccc(F)cc2)n1-c1ccccc1 | 1 µg/mL (≈ 2.63 µM) | 1 µg/mL (≈ 2.63 µM) | 8 µg/mL (≈ 21 µM) | 8 µg/mL | 8
CCc1c(CN2CCN(C)CC2)cc(-c2ccc(Cl)cc2)n1-c1ccc(Cl)cc1 | 2 µg/mL (≈ 4.67 µM) | 4 µg/mL (≈ 9.34 µM) | 4 µg/mL (≈ 9.34 µM) | 8 µg/mL | 4
CCc1c(CN2CCSCC2)cc(-c2ccc(C)cc2)n1-c1ccc(F)cc1 | 0.25 µg/mL (≈ 0.634 µM) | 0.25 µg/mL (≈ 0.634 µM) | 16 µg/mL (≈ 40.6 µM) | > 128 µg/mL | >512
CCc1c(CN2CCSCC2)cc(-c2ccccc2)n1-c1ccc(F)cc1 | 2 µg/mL (≈ 5.26 µM) | 4 µg/mL (≈ 10.5 µM) | 16 µg/mL (≈ 42 µM) | 16 µg/mL | 8
Cc1c(CN2CCSCC2)cc(-c2ccccc2F)n1-c1ccccc1F | 1 µg/mL (≈ 2.6 µM) |  |  |  | 32
Cc1c(CN2CCSCC2)cc(-c2ccc(F)cc2)n1-c1ccc(F)cc1 | 1 µg/mL (≈ 2.6 µM) |  |  |  | 8
CO[C@H]1/C=C/O[C@@]2(C)Oc3c(C)c(O)c4c(O)c(c(/C=N/N5CCN(C)CC5)c(O)c4c3C2=O)NC(=O)/C(C)=C\C=C\[C@H](C)[C@H](O)[C@@H](C)[C@@H](O)[C@@H](C)[C@H](OC(C)=O)[C@@H]1C [RIFAMPIN] | 0.25 µg/mL (≈ 0.304 µM) | 0.25 µg/mL (≈ 0.304 µM) | 0.25 µg/mL (≈ 0.304 µM) | 64 µg/mL | 256
CN[C@@H]1[C@H](O[C@H]2[C@H](O[C@H]3[C@H](O)[C@@H](O)[C@H](N=C(N)N)[C@@H](O)[C@@H]3N=C(N)N)O[C@@H](C)[C@]2(O)C=O)O[C@@H](CO)[C@H](O)[C@H]1O [STREPTOMYCIN] | 0.5 µg/mL (≈ 0.86 µM) | 0.5 µg/mL (≈ 0.86 µM) | 8 µg/mL (≈ 13.8 µM) | 128 µg/mL | 256
